Reference: ChEMBL document CHEMBL4385668, “Synthesis and in vitro anticancer activity of new gemcitabine-nucleoside analogue dimers containing methyltriazole or ester-methyltriazole linker” (Bioorg Med Chem Lett, 2019)
pIC50: −log10 of the molar value.

Tests used:
NHDF = experiment: Cytotoxicity in human NHDF cells assessed as reduction in cell viability incubated for 72 hrs by SRB assay; format: cell-based
In short: (§1)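 SRB assay of cell viability in human cancer lines (HeLa, KB, A549, U87, HepG2) and normal dermal fibroblasts (HDF). IC50 values are […] of three independent experiments.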

[1] = Drug metabolism in human HeLa cells assessed as gemcitabine release incubated for 12 hrs by HPLC/MS method; format: ADME, cell-based
In short: (§2)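 HeLa cells were incubated with the dimer at 37 °C for 12 h. Cell lysate was analysed by HPLC/MS for released gemcitabine, the deamination product dFdU and the thymidine-triazole fragment. A separately synthesized sample of the thymidine-triazole fragment was used as the reference.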

[2] = Drug metabolism in human HeLa cells assessed as 3'-[4-(hydroxymethyl)-(1,2,3-triazol-1-yl)]-3'-deoxythymidine release incubated for 12 hrs by HPLC/MS method; format: ADME, cell-based; in short: as §2
[3] = Drug metabolism in human HeLa cells assessed as 2',2'-difluoro-2'-deoxyuridine release incubated for 12 hrs by HPLC/MS method; format: ADME, cell-based; in short: as §2
HeLa = experiment: Cytotoxicity in human HeLa cells assessed as reduction in cell viability incubated for 72 hrs by SRB assay; format: functional, cell-based; in short: as §1
[4] = Selectivity index, ratio of IC50 for cytotoxicity in human NHDF cells to IC50 for cytotoxicity in human KB cells
In short: (§3)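 Selectivity index is the IC50 in normal HDF fibroblasts divided by the IC50 in the given cancer line.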

HepG2 = experiment: Cytotoxicity in human HepG2 cells assessed as reduction in cell viability incubated for 72 hrs by SRB assay; format: functional, cell-based; details: HepG2, 72 h; in short: as §1
A549 = experiment: Cytotoxicity in human A549 cells assessed as reduction in cell viability incubated for 72 hrs by SRB assay; format: functional, cell-based; details: A549, 72 h; in short: as §1
[5] = Selectivity index, ratio of IC50 for cytotoxicity in human NHDF cells to IC50 for cytotoxicity in human HepG2 cells; in short: as §3
[6] = Selectivity index, ratio of IC50 for cytotoxicity in human NHDF cells to IC50 for cytotoxicity in human A549 cells; in short: as §3
[7] = Selectivity index, ratio of IC50 for cytotoxicity in human NHDF cells to IC50 for cytotoxicity in human U87 cells; in short: as §3
KB = experiment: Cytotoxicity in human KB cells assessed as reduction in cell viability incubated for 72 hrs by SRB assay; format: functional, cell-based; in short: as §1
[8] = Selectivity index, ratio of IC50 for cytotoxicity in human NHDF cells to IC50 for cytotoxicity in human HeLa cells; in short: as §3
U-87 MG = experiment: Cytotoxicity in human U87 cells assessed as reduction in cell viability incubated for 72 hrs by SRB assay; format: functional, cell-based, U-87MG ATCC; in short: as §1

- Drug metabolism [1]: Metabolite_Detected
- Drug metabolism [2]: Metabolite_Detected
- Drug metabolism [3]: Metabolite_Notdetected
SMILES: Cc1cn([C@H]2C[C@H](n3cc(COC(=O)Nc4ccn([C@@H]5O[C@H](CO)[C@@H](O)C5(F)F)c(=O)n4)nn3)[C@@H](CO)O2)c(=O)[nH]c1=O
- pIC50 (NHDF): 5.17
- pIC50 (HeLa): 5.82
- Ratio IC50 [4]: 4.32
- pIC50 (HepG2): 5.82
- pIC50 (A549): 5.78
- Ratio IC50 [5]: 4.38
- Ratio IC50 [6]: 4.01
- Ratio IC50 [7]: 3.55
- pIC50 (KB): 5.81
- Ratio IC50 [8]: 4.41
- pIC50 (U-87 MG): 5.72
